Our source for the inhibition values is ChEMBL document CHEMBL1155213, “Solvent free synthesis of 1,5-disubstituted tetrazoles derived from Baylis Hillman acetates as potential TNF-alpha inhibitors” (2009).

In assay [1] the test system is Blood. The assay is described as follows: Inhibition of LPS-induced TNFalpha production in human whole blood at 100 uM treated 1 hr before LPS challenge measured after 5 hrs by ELISA. It is filed as functional. The method, boiled down:
(§1)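 Whole blood aliquots preincubated 1 h at 37 °C with test compound (10 or 100 μM solution) or DMSO vehicle, then stimulated with LPS in PBS (final 1 ng/ml). Incubated a further 5 h at 37 °C, stopped on ice 10 min. Plasma separated by centrifugation (3000 rpm, 10 min, 4 °C), stored at −70 °C. Plasma TNF-α quantified by ELISA.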

Assay [2] deals with Blood. The experiment in a line: Inhibition of LPS-induced TNFalpha production in human whole blood at 10 uM treated 1 hr before LPS challenge measured after 5 hrs by ELISA. The class given is functional. The method in brief:
as §1

In the assay with Blood [1], `COC(=O)/C(=C/c1ccc(OC)cc1)Cn1nnnc1-c1ccncc1` returned an inhibition at 100 µM of 12.9%. The same compound displayed an inhibition at 10 µM in the assay with Blood [2] of 8.6%.
`COC(=O)/C(=C/c1ccccc1)Cn1nnnc1-c1ccccc1`: at 100 µM the inhibition in the assay with Blood [1] was 35.1%. In the assay with Blood [2], this compound showed an inhibition at 10 µM of 14.6%.
In the assay with Blood [1], `COC(=O)/C(=C/c1ccccc1)Cn1nnnc1-c1ccncc1` came in with an inhibition at 100 µM of 67%. Besides, the inhibition at 10 µM in the assay on Blood [2] is 18.2%.
For the compound `COC(=O)/C(=C/c1ccc(OC)cc1)Cn1nnnc1-c1cccnc1`, the inhibition at 100 µM in the assay on Blood [1] was determined as 30.2%. In addition, the inhibition at 10 µM with Blood [2] amounted to 5.4%.
The corresponding values for `COC(=O)/C(=C/c1ccc(OC)cc1)Cn1nnnc1-c1ccccc1` are 46.3% and 22.2%.
